From ChEMBL document CHEMBL1126180, “4-substituted 2-alkoxytetrahydrofurans as potent and long-lasting PAF antagonists” (J Med Chem, 1992)
Several values for one entry are separate records, joined by “and”; a condition that tells them apart may be missing. Identical values can stand only once. Activity calls are given as the source filed them. The rule behind the calls is not given here.

Legend:
Mus musculus [1] = species on record: Mus musculus; assay: Percent protection of PAF-induced mortality in mice after 7 hr; assay type: functional; parameters: concentration or dose not given beside the values
Outline: (§1)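 Duration study in male Swiss mice (22–26 g). Single 1 mg/kg iv dose of test compound at time 0. C18-PAF 100 µg/kg plus propranolol 1 mg/kg given iv via tail vein at the stated time after dosing, 10–40 mice per time point.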

Mus musculus [2] = species on record: Mus musculus; assay: Percent protection of PAF-induced mortality in mice after 24 hr; assay type: functional; parameters: concentration or dose not given beside the values; outline: as §1
Mus musculus [3] = assay: Compound was evaluated for the inhibition of PAF-induced mortality in mice, after intravenous administration of the drug; assay type: functional; conditions: read-out: ID50 (the source's name)
Mus musculus [4] = species on record: Mus musculus; assay: Percent protection of PAF-induced mortality in mice after 17h; assay type: functional; parameters: concentration or dose not given beside the values; outline: as §1
[5] = Dose required (i.v.) to reduce the lowering of arterial blood pressure caused by PAF in rats.; conditions: Rattus norvegicus
Mus musculus [6] = species on record: Mus musculus; assay: Percent protection of PAF-induced mortality in mice after 5 hr; assay type: functional; parameters: concentration or dose not given beside the values; outline: as §1
Mus musculus [7] = species on record: Mus musculus; assay: Percent protection of PAF-induced mortality in mice after 0.5 hr; assay type: functional; parameters: concentration or dose not given beside the values; outline: as §1
Mus musculus [8] = species on record: Mus musculus; assay: Percent protection of PAF-induced mortality in mice after 3h; assay type: functional; parameters: concentration or dose not given beside the values; outline: as §1
Mus musculus [9] = species on record: Mus musculus; assay: Percent protection of PAF-induced mortality in mice after 2 hr; assay type: functional; parameters: concentration or dose not given beside the values; outline: as §1
Mus musculus [10] = species on record: Mus musculus; assay: Percent protection of PAF-induced mortality in mice after 5h; NP means no protection; assay type: functional, organism-based
Outline: (§2)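 Male Swiss mice (22–26 g) given compound as a single 1 mg/kg iv dose at time 0. At the stated time, C18-PAF 100 µg/kg plus propranolol 1 mg/kg injected into a lateral tail vein. […] 10–40 mice per time point.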

Mus musculus [11] = species on record: Mus musculus; assay: Percent protection of PAF-induced mortality in mice after 7h; NP means no protection; assay type: functional, organism-based; outline: as §2

Question: With `CCCCCCCCCCCCCCCCCCOC1C[C@H](COC(=O)N(Cc2cccc[n+]2CC)C(C)=O)CO1.[I-]` (some centres not stated) as the molecule, how does the Protection (Mus musculus [1]) read?
Answer: 100%

Question: And the Protection (Mus musculus [2])?
Answer: 60%

Question: And the ED50 (Mus musculus [3])?
Answer: 0.012 mg/kg

Question: And the Protection (Mus musculus [4])?
Answer: 93%

Question: And the ID50 [5]?
Answer: 0.031 mg/kg

Question: What about the Protection (Mus musculus [6]) of the same molecule?
Answer: 100%

Question: With `CC[n+]1ccccc1CN(C(C)=O)C(=O)OCC1COC(OCCCc2ccccc2)C1` (configuration not stated) as the molecule, how does the ID50 [5] read?
Answer: 0.12 mg/kg

Question: With `CCCCCCCCCCCCCCCCCCCCOC1CC(COC(=O)N(Cc2cccc[n+]2CC)C(C)=O)CO1` (configuration not stated) as the molecule, how does the ID50 [5] read?
Answer: 0.048 mg/kg

Question: With `CC[n+]1ccccc1CN(C(C)=O)C(=O)OCC1COC(OCCC(C)C)C1` (configuration not stated) as the molecule, how does the ID50 [5] read?
Answer: 0.21 mg/kg

Question: Which Protection (Mus musculus [7]) does the source give for `CCCCCCCCCCCCCCCCOC1CC(COC(=O)N(Cc2cccc[n+]2CC)C(C)=O)CO1.[I-]` (configuration not stated) here?
Answer: 100%

Question: What about the Protection (Mus musculus [1]) of the same molecule?
Answer: 64%

Question: And the Protection (Mus musculus [2])?
Answer: 44%

Question: And the ED50 (Mus musculus [3])?
Answer: 0.024 mg/kg

Question: What about the Protection (Mus musculus [8]) of the same molecule?
Answer: 88%

Question: What about the Protection (Mus musculus [4]) of the same molecule?
Answer: 65%

Question: And the ID50 [5]?
Answer: 0.01 mg/kg

Question: What about the Protection (Mus musculus [6]) of the same molecule?
Answer: 61%

Question: What about the Protection (Mus musculus [9]) of the same molecule?
Answer: 100%

Question: For `CCCCCCCCCCOCCCCCCOC1CC(COC(=O)N(Cc2cccc[n+]2CC)C(C)=O)CO1.[I-]` (configuration not stated), which Protection (Mus musculus [7]) is on record?
Answer: 100%

Question: And the Protection (Mus musculus [1])?
Answer: 88%

Question: What about the Protection (Mus musculus [2]) of the same molecule?
Answer: 51%

Question: And the ED50 (Mus musculus [3])?
Answer: 0.0064 mg/kg

Question: And the Protection (Mus musculus [8])?
Answer: 100%

Question: What about the Protection (Mus musculus [4]) of the same molecule?
Answer: 40%

Question: And the ID50 [5]?
Answer: 0.004 mg/kg

Question: And the Protection (Mus musculus [6])?
Answer: 100%

Question: And the Protection (Mus musculus [9])?
Answer: 100%

Question: Which Protection (Mus musculus [7]) does the source give for `CCCCCCCCCCCCCCCCCC1CC(COC(=O)N(Cc2cccc[n+]2CC)C(C)=O)CO1.[I-]` (configuration not stated) here?
Answer: 100%

Question: What about the Protection (Mus musculus [10]) of the same molecule?
Answer: inactive

Question: What about the ED50 (Mus musculus [3]) of the same molecule?
Answer: 0.36 mg/kg

Question: And the Protection (Mus musculus [8])?
Answer: 16%

Question: What about the ID50 [5] of the same molecule?
Answer: 0.05 mg/kg

Question: What about the Protection (Mus musculus [9]) of the same molecule?
Answer: 16%

Question: Which ID50 [5] does the source give for `CC[n+]1ccccc1CN(C(C)=O)C(=O)OCC1COC(OCCC(c2ccccc2)c2ccccc2)C1` (configuration not stated) here?
Answer: 0.11 mg/kg

Question: Which ID50 [5] does the source give for `CCOC1CC(COC(=O)N(Cc2cccc[n+]2CC)C(C)=O)CO1` (configuration not stated) here?
Answer: 2.3 mg/kg

Question: Which Protection (Mus musculus [1]) does the source give for `CCCCCCCCCCCCCCCCOCC1CC(COC(=O)N(Cc2cccc[n+]2CC)C(C)=O)CO1.[Cl-]` (configuration not stated) here?
Answer: 65%

Question: And the Protection (Mus musculus [2])?
Answer: 17%

Question: And the ED50 (Mus musculus [3])?
Answer: 0.031 mg/kg

Question: And the Protection (Mus musculus [8])?
Answer: 75%

Question: And the Protection (Mus musculus [4])?
Answer: 44%

Question: What about the ID50 [5] of the same molecule?
Answer: 0.027 mg/kg

Question: And the Protection (Mus musculus [6])?
Answer: 54%

Question: And the Protection (Mus musculus [9])?
Answer: 100%

Question: For `CCCCCCCCCCCCCCCCCCO[C@@H]1C[C@H](COC(=O)N(Cc2cccc[n+]2CC)C(C)=O)CO1.[I-]`, which Protection (Mus musculus [1]) is on record?
Answer: 100%

Question: What about the Protection (Mus musculus [2]) of the same molecule?
Answer: 38%

Question: And the ED50 (Mus musculus [3])?
Answer: 0.03 mg/kg

Question: And the Protection (Mus musculus [4])?
Answer: 67%

Question: And the ID50 [5]?
Answer: 0.066 mg/kg

Question: For `CCCCCCCCCCCCCCCCCCOCC1CC(COC(=O)N(Cc2cccc[n+]2CC)C(C)=O)CO1.[Cl-]` (configuration not stated), which Protection (Mus musculus [1]) is on record?
Answer: 100%

Question: What about the Protection (Mus musculus [2]) of the same molecule?
Answer: 33%

Question: What about the ED50 (Mus musculus [3]) of the same molecule?
Answer: 0.026 mg/kg

Question: And the Protection (Mus musculus [8])?
Answer: 100%

Question: And the Protection (Mus musculus [4])?
Answer: 44%

Question: And the ID50 [5]?
Answer: 0.011 mg/kg

Question: And the Protection (Mus musculus [6])?
Answer: 100%

Question: With `CCCCCCCCCCCCCCCCCCNC(=O)OCC(COC(=O)N(Cc1cccc[n+]1CC)C(C)=O)OC.[Cl-]` (configuration not stated) [CV-6209] as the molecule, how does the Protection (Mus musculus [7]) read?
Answer: 100%

Question: And the Protection (Mus musculus [1])?
Answer: 100%

Question: What about the Protection (Mus musculus [2]) of the same molecule?
Answer: 48%

Question: What about the ED50 (Mus musculus [3]) of the same molecule?
Answer: 0.022 mg/kg

Question: And the Protection (Mus musculus [8])?
Answer: 100%

Question: And the Protection (Mus musculus [4])?
Answer: 95%

Question: And the ID50 [5]?
Answer: 0.0078 mg/kg

Question: And the Protection (Mus musculus [6])?
Answer: 100%

Question: What about the Protection (Mus musculus [9]) of the same molecule?
Answer: 100%

Question: For `CC[n+]1ccccc1CN(C(C)=O)C(=O)OCC1COC(OCCCCCCOCCCCCc2ccccc2)C1.[I-]` (configuration not stated), which Protection (Mus musculus [7]) is on record?
Answer: 100%

Question: What about the Protection (Mus musculus [1]) of the same molecule?
Answer: 80%

Question: And the Protection (Mus musculus [2])?
Answer: 38%

Question: What about the ED50 (Mus musculus [3]) of the same molecule?
Answer: 0.0083 mg/kg

Question: What about the Protection (Mus musculus [8]) of the same molecule?
Answer: 100%

Question: And the Protection (Mus musculus [4])?
Answer: 38%

Question: And the ID50 [5]?
Answer: 0.021 mg/kg

Question: What about the Protection (Mus musculus [6]) of the same molecule?
Answer: 89%

Question: And the Protection (Mus musculus [9])?
Answer: 100%

Question: For `CC[n+]1ccccc1CN(C(C)=O)C(=O)OCC1COC(OCCCCCCOCCCc2ccccc2)C1.[I-]` (configuration not stated), which Protection (Mus musculus [10]) is on record?
Answer: inactive

Question: What about the ED50 (Mus musculus [3]) of the same molecule?
Answer: 0.073 mg/kg

Question: And the Protection (Mus musculus [8])?
Answer: 50%

Question: What about the ID50 [5] of the same molecule?
Answer: 0.06 mg/kg

Question: What about the Protection (Mus musculus [9]) of the same molecule?
Answer: 100%

Question: For `CC[n+]1ccccc1CN(C(C)=O)C(=O)OCC1COC(OCCCCCCOCc2ccc(-c3ccccc3)cc2)C1` (configuration not stated), which ID50 [5] is on record?
Answer: 0.012 mg/kg

Question: For `CCCCCCCCCCCCCCCCCCOC1CC(COC(=O)N(Cc2cccc[n+]2CC)C(C)=O)CO1.[Cl-]` (configuration not stated), which Protection (Mus musculus [7]) is on record?
Answer: 100%

Question: And the Protection (Mus musculus [1])?
Answer: 95%

Question: What about the Protection (Mus musculus [2]) of the same molecule?
Answer: 48%

Question: What about the ED50 (Mus musculus [3]) of the same molecule?
Answer: 0.023 mg/kg

Question: And the Protection (Mus musculus [8])?
Answer: 100%

Question: And the Protection (Mus musculus [4])?
Answer: 81%

Question: And the ID50 [5]?
Answer: 0.026 mg/kg and 0.025 mg/kg

Question: And the Protection (Mus musculus [6])?
Answer: 100%

Question: And the Protection (Mus musculus [9])?
Answer: 100%

Question: For `C=CCCCCCCOCCCCCCOC1CC(COC(=O)N(Cc2cccc[n+]2CC)C(C)=O)CO1.[I-]` (configuration not stated), which Protection (Mus musculus [1]) is on record?
Answer: 40%

Question: And the ED50 (Mus musculus [3])?
Answer: 0.024 mg/kg

Question: What about the Protection (Mus musculus [8]) of the same molecule?
Answer: 88%

Question: And the Protection (Mus musculus [4])?
Answer: 20%

Question: And the ID50 [5]?
Answer: 0.063 mg/kg

Question: And the Protection (Mus musculus [6])?
Answer: 63%

Question: And the Protection (Mus musculus [9])?
Answer: 100%

Question: Which Protection (Mus musculus [7]) does the source give for `CC[n+]1ccccc1CN(C(C)=O)C(=O)OCC1COC(OCCCCCCCCCCCCCCCCOC)C1.[I-]` (configuration not stated) here?
Answer: 100%

Question: And the ED50 (Mus musculus [3])?
Answer: 0.0076 mg/kg

Question: What about the Protection (Mus musculus [8]) of the same molecule?
Answer: 66%

Question: And the ID50 [5]?
Answer: 0.04 mg/kg

Question: What about the Protection (Mus musculus [6]) of the same molecule?
Answer: 59%

Question: What about the Protection (Mus musculus [9]) of the same molecule?
Answer: 100%

Question: And the Protection (Mus musculus [11])?
Answer: inactive
